According to ChEMBL document CHEMBL3351639, “Fluorinated analogues of marsanidine, a highly α2-AR/imidazoline I1 binding site-selective hypotensive agent. Synthesis and biological activities” (Eur J Med Chem, 2014):

Assays:
[1] = target: T1, Alpha-2B adrenergic receptor (Homo sapiens, UniProt P18089); test: Displacement of [3H]RS-79948-197 from human alpha2B adrenoceptor expressed in CHO-K1 cells after 45 mins by liquid scintillation counting; type: cell-based
T1 sequence (P18089 whole entry): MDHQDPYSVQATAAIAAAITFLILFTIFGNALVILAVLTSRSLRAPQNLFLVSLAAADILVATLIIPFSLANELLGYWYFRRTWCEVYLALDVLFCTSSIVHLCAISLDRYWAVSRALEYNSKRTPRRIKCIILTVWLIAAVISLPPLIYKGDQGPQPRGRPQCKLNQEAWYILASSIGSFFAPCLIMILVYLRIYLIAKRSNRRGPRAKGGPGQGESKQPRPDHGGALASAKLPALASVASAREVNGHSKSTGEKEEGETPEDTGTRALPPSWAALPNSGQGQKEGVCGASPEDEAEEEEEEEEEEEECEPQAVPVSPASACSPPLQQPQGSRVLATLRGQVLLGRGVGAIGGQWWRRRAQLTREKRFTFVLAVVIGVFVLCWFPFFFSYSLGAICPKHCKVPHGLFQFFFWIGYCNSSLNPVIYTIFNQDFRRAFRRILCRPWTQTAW
Summary of the method: (§1)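 Membranes from CHO-K1 cells stably expressing each human α2-AR subtype (6–10 µg protein). Used 0.2 nM [3H]RS-79948-197 and 8 serial dilutions of competitor in 50 mM potassium phosphate, pH 7.4. Non-specific binding defined with 100 µM oxymetazoline. Filtration, then scintillation counting. Run in duplicate, at least 3 repeats. One-site nonlinear fit; IC50 converted to Ki by Cheng-Prusoff.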

[2] = target: T2, Alpha-2A adrenergic receptor (Homo sapiens, UniProt P08913); test: Agonist activity at human alpha2A adrenoceptor expressed in CHO-K1 cells after 30 mins by [35S]GTPgammaS binding assay; type: functional, cell-based
T2 sequence (P08913 whole entry): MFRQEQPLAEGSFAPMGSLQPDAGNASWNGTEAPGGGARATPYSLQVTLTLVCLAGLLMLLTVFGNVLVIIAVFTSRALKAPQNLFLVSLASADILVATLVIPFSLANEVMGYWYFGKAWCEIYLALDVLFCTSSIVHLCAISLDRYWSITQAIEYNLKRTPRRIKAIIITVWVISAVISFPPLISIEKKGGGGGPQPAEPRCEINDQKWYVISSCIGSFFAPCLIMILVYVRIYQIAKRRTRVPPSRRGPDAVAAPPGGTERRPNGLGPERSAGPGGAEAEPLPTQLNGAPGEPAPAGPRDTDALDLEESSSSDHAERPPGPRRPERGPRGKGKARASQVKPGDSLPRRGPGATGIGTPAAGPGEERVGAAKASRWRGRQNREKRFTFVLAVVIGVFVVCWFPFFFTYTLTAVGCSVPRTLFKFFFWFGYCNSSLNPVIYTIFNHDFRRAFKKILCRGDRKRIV
Summary of the method: (§2)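 Membranes from CHO cells stably expressing human α2A-AR (5 µg protein) were incubated with 7 or 8 serial dilutions of compound and 0.1 nM [35S]GTPγS. Buffer: 25 mM Tris, 1 mM EDTA, 5 mM MgCl2, 20 mM NaCl, 1 µM GDP, 1 mM DTT, 30 µM ascorbic acid, pH 7.4. Incubation 30 min at RT, then vacuum filtration and scintillation counting. Run in duplicate, at least 3 repeats.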

[3] = target: T3, Alpha-2A adrenergic receptor (Homo sapiens) (UniProt P08913); test: Intrinsic activity at human alpha2A adrenoceptor expressed in CHO-K1 cells after 30 mins by [35S]GTPgammaS binding assay relative to norepinephrine; type: functional, cell-based; summary of the method: as §2
T3 sequence (whole entry): T2 sequence (P08913 whole entry)

[4] = target: T4, Adrenergic receptor alpha-2 (Rattus norvegicus, UniProt P22086+P19328+P22909); test: Displacement of [3H]RX821002 from alpha2-adrenoceptor in Sprague-Dawley rat brain membranes after 45 mins by liquid scintillation counting; type: cell membranes, Membrane
T4 sequence (P22086 whole entry): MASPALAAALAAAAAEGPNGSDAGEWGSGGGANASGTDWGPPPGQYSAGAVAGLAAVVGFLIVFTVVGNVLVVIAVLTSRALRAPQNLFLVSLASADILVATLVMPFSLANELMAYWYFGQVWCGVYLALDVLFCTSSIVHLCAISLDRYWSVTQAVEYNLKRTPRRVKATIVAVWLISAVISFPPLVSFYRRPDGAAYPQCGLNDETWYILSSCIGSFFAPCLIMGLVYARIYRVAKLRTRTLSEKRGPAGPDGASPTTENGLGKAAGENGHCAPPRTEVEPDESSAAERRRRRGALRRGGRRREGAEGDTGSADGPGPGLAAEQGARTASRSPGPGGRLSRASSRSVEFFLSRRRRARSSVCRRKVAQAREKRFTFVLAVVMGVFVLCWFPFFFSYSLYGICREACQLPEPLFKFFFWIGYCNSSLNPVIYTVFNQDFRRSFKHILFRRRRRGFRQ
T4 sequence (P19328 whole entry): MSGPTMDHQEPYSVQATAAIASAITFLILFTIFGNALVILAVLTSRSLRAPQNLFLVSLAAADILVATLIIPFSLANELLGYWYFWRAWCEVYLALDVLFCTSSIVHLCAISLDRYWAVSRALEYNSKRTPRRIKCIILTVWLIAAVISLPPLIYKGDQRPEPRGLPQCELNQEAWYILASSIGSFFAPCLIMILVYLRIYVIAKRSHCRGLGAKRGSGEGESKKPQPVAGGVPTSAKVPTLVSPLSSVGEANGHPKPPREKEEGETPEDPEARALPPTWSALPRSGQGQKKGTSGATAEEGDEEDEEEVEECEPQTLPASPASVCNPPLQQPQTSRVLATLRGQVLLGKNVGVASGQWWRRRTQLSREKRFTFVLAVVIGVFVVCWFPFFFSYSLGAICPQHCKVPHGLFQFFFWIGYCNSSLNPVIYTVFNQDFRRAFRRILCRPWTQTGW
T4 sequence (P22909 whole entry): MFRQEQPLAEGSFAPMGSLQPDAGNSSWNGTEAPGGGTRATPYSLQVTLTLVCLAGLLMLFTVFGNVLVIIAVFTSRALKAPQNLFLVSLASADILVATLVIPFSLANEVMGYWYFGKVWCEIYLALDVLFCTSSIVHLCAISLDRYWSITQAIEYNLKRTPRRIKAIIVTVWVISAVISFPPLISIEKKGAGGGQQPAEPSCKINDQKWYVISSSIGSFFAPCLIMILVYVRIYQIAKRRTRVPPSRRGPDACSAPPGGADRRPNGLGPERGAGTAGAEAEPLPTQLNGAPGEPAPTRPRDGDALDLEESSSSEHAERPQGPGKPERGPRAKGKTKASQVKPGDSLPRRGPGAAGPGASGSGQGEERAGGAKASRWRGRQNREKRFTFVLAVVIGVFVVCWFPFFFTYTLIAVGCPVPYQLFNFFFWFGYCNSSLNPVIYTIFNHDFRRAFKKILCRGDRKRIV
Summary of the method: (§3)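 Crude P2 membranes from brains of male Sprague-Dawley rats (250–280 g), 0.2–0.3 mg protein. Radioligand 1 nM [3H]RX821002 (α2) or [3H]prazosin (α1); 11 concentrations of compound, 0.1 nM–100 µM. Non-specific binding: 10 µM rauwolscine (α2) or 10 µM phenylephrine (α1). Triplicate incubation, RT, 45 min. PEI-soaked glass-fibre filtration, then scintillation counting. Ki by Cheng-Prusoff; 3–4 experiments, or one for low-affinity compounds.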

[5] = target: T5, Alpha-2C adrenergic receptor (Homo sapiens, UniProt P18825); test: Displacement of [3H]RS-79948-197 from human alpha2C adrenoceptor expressed in CHO-K1 cells after 45 mins by liquid scintillation counting; type: cell-based; summary of the method: as §1
T5 sequence (P18825 whole entry): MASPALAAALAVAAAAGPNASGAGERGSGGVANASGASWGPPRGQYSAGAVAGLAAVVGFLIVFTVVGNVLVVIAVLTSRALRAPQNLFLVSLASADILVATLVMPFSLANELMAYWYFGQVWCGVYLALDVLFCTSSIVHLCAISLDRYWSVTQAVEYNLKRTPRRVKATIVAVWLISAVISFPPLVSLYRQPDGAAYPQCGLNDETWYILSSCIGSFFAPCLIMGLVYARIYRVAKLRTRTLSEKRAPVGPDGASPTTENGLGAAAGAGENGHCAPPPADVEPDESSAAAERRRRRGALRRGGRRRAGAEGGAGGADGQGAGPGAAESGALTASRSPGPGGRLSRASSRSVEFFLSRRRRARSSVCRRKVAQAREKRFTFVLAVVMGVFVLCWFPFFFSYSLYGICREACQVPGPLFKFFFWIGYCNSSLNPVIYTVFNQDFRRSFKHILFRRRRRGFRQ

[6] = Displacement of […] from imidazoline I2 receptor in Sprague-Dawley rat kidney membranes after 45 mins by liquid scintillation counting; type: cell membranes, Membrane
[7] = target: T2, Alpha-2A adrenergic receptor; test: Displacement of [3H]RS-79948-197 from human alpha2A adrenoceptor expressed in CHO-K1 cells after 45 mins by liquid scintillation counting; type: cell-based; summary of the method: as §1
[8] = target: T6, Adrenergic receptor alpha-1 (Rattus norvegicus, UniProt P15823+P23944+P43140); test: Displacement of [3H]prazosin from alpha1-adrenoceptor in Sprague-Dawley rat brain membranes after 45 mins by liquid scintillation counting; type: cell membranes, Membrane; summary of the method: as §3
T6 sequence (P15823 whole entry): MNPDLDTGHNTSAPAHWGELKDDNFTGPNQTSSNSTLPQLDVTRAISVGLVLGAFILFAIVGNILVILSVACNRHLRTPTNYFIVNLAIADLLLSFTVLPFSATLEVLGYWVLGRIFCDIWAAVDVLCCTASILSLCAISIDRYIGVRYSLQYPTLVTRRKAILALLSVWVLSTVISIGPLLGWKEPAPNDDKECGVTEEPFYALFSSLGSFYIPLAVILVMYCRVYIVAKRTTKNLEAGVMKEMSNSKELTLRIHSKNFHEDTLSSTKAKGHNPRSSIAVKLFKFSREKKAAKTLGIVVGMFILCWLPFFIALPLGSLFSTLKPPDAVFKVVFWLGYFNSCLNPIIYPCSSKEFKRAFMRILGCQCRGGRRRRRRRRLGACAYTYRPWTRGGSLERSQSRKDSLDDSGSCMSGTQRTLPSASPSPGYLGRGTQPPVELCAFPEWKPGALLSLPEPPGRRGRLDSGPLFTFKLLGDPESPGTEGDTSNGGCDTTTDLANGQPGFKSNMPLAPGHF
T6 sequence (P23944 whole entry): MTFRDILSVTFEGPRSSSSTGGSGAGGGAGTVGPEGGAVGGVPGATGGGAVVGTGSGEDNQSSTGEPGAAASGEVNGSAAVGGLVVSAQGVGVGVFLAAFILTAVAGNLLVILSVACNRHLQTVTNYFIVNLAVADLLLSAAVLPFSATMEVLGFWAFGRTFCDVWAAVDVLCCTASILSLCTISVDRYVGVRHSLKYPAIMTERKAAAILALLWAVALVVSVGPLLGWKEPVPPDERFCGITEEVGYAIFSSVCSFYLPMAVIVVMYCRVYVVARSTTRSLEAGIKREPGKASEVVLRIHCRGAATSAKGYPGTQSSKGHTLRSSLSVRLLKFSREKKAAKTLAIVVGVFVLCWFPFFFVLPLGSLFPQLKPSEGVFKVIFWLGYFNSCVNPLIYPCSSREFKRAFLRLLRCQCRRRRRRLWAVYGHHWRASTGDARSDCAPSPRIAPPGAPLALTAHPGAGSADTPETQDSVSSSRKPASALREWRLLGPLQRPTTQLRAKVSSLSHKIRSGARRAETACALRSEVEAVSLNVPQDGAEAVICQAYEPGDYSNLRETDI
T6 sequence (P43140 whole entry): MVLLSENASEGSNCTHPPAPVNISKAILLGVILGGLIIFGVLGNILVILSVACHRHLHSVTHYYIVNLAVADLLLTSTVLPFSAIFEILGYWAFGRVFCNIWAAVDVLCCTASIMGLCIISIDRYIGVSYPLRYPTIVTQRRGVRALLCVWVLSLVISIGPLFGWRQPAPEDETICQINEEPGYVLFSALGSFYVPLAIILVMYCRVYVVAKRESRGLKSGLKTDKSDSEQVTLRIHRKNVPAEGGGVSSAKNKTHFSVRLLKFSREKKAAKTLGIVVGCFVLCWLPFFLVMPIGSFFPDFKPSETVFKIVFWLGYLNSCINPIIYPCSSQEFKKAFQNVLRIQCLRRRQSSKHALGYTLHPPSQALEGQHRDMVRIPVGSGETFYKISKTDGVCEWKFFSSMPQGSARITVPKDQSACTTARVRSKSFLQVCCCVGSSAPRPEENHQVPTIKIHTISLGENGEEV

Nischarin = Nischarin (Rattus norvegicus, UniProt Q4G017); test: Displacement of […] from imidazoline I1 receptor in Sprague-Dawley rat kidney membranes after 45 mins by liquid scintillation counting; type: cell membranes, Membrane
Chain of Nischarin (Q4G017 whole entry): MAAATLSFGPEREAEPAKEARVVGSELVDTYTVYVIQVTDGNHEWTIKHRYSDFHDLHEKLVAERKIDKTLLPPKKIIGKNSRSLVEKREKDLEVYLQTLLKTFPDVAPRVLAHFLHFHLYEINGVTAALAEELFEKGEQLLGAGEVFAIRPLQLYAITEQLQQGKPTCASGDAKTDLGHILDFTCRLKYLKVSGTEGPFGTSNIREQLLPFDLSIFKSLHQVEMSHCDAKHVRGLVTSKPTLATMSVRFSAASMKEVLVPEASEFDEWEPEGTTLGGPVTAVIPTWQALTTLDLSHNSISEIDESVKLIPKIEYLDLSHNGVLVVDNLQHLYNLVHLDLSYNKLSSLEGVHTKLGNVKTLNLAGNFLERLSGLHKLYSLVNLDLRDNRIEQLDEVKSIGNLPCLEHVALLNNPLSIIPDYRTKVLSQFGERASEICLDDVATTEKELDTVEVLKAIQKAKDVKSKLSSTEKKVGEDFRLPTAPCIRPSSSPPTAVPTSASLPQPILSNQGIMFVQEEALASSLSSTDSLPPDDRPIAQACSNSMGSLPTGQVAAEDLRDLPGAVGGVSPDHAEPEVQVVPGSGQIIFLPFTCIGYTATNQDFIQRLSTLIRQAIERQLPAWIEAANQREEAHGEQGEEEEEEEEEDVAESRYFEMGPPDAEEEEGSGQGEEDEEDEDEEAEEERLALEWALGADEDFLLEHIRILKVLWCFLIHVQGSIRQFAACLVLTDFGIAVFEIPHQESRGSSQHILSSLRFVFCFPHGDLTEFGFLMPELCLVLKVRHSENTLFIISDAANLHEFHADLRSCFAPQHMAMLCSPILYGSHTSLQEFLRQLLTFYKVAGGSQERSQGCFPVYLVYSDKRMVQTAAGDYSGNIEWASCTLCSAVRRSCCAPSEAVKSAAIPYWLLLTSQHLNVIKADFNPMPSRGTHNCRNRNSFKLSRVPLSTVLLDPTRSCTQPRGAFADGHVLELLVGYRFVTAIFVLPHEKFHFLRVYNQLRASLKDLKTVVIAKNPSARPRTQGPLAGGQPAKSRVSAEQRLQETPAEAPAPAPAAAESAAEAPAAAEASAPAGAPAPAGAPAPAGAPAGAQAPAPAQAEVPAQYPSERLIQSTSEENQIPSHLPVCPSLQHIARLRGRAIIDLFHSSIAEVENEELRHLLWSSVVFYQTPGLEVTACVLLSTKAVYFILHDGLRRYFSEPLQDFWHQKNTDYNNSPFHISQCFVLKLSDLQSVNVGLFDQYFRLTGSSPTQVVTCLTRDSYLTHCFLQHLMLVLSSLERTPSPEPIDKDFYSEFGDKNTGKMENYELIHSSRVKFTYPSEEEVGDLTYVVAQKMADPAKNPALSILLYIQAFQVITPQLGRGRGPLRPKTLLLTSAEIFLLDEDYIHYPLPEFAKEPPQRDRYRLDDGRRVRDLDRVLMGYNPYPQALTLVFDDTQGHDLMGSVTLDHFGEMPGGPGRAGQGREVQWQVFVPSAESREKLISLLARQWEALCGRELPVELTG

SMILES | Ki [1] [µM] | EC50 [2] [µM] | Intrinsic activity [3] [%] | Ki [4] [µM] | Ki [5] [µM] | Ki [6] [µM] | Ki [7] [µM] | Ki [8] [µM] | IC50 (Nischarin) [µM]
c1ccc2c(c1)cnn2N=C1NCCN1 [MARSANIDINE] | 0.079 | 0.0933 | 14 | 0.01405 | 0.64 | 16.9 | 0.052 |  | 
Fc1c(F)c(F)c2c(cnn2N=C2NCCN2)c1F |  |  |  | 3.717 |  | 22.7 |  | 19.793 | 5.83
Fc1cccc2c1cnn2N=C1NCCN1 |  |  |  | 0.416 |  | 6.18 |  | 3.807 | 14.8
Fc1cccc2c1cnn2CC1=NCCN1 |  |  |  | 0.1873 |  | 0.0219 |  | 0.5347 | 1.77
